Calls of active or inactive are those of the source. No cut-off for these calls is given here.
Key:
Rhodopsin kinase GRK1 = Rhodopsin kinase GRK1 (Bos taurus, UniProt P28327); test: Inhibition of bovine GRK1 (1 to 535 residues) after 5 mins after 5 mins in presence of ATP by phosphorimaging assay
[1] = target: G protein-coupled receptor kinase 5 (Bos taurus, UniProt P43249); test: Inhibition of bovine GRK5 after 5 mins after 5 mins in presence of ATP by phosphorimaging assay
[2] = Inhibition of mouse PKA using CREBtide as substrate after 30 mins in presence of ATP by ADP-Glo kinase assay
Outline: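 Mouse PKA catalytic subunit activity by ADP-Glo luminescence per kit protocol; inhibition curves fitted to obtain values.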

Liver = test: Half life in CD-1 mouse liver microsomes at 1 uM measured up to 60 mins in presence of NADPH by LC-MS/MS analysis; format: ADME, microsome; settings: 1 h
[3] = target: T1, Beta-adrenergic receptor kinase 1 (Mus musculus) (UniProt Q99MK8); test: Inhibition of GRK2 in isoproterenol-stimulated C57/BL6 mouse cardiomyocytes assessed as increase in contractility by measuring cell shortening at 1 uM pretreated for 10 mins followed by beta-AR agonist isoproterenol addition for 2 mins
T1 sequence (whole entry): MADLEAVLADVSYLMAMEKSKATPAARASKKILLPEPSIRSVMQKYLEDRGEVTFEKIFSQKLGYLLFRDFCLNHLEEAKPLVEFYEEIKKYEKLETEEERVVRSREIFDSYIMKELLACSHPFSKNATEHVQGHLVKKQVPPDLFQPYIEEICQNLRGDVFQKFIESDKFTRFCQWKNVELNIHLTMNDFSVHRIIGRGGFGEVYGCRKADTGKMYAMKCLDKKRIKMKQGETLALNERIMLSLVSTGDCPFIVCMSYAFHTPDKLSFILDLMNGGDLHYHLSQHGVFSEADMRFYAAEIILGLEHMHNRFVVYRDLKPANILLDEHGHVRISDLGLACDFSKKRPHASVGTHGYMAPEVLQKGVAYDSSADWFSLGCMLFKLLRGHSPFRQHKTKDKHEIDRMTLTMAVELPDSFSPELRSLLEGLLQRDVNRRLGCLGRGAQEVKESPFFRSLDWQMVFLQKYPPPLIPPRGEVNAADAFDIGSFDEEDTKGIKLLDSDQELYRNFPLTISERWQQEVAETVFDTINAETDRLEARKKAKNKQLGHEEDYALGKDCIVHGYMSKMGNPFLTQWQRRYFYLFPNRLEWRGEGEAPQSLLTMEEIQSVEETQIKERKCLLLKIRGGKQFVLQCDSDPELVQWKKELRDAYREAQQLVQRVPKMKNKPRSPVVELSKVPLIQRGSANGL

[4] = Plasma concentration in CD-1 mouse at 10 mg/kg, ip after 4 hrs administered as single dose by LC-MS/MS analysis; format: ADME, organism-based
Outline: (§1)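 Female CD-1 mice given a single ip dose of 10 mg/kg in 15% DMSO/15% PEG-400/70% PBS (v/v); blood sampled at 0.5, 2, 4 and 7 h, centrifuged, plasma frozen at −80 °C; drug quantified by positive-ion MRM LC–MS/MS; parameters by noncompartmental analysis.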

[5] = Plasma concentration in CD-1 mouse at 10 mg/kg, ip after 7 hrs administered as single dose by LC-MS/MS analysis; format: ADME, organism-based; outline: as §1
Mus musculus = test: AUC (0 to 7 hrs) in CD-1 mouse at 10 mg/kg, ip administered as single dose by LC-MS/MS analysis; format: ADME, organism-based; set-up: time < 7 hr, dose 10 mg/kg, route intraperitoneal; settings: in vivo; outline: as §1
[6] = target: T1, Beta-adrenergic receptor kinase 1 (Mus musculus); test: Inhibition of GRK2 in isoproterenol-stimulated C57/BL6 mouse cardiomyocytes assessed as increase in contractility by measuring cell shortening at 0.5 uM pretreated for 10 mins followed by beta-AR agonist isoproterenol addition for 2 mins
[7] = target: T1, Beta-adrenergic receptor kinase 1 (Mus musculus); test: Inhibition of GRK2 in isoproterenol-stimulated C57/BL6 mouse cardiomyocytes assessed as increase in contractility by measuring cell shortening at 0.1 uM pretreated for 10 mins followed by beta-AR agonist isoproterenol addition for 2 mins
[8] = target: T1, Beta-adrenergic receptor kinase 1 (Mus musculus); settings: C57/BL6

G protein-coupled receptor kinase 5, sequence (P43249 whole entry): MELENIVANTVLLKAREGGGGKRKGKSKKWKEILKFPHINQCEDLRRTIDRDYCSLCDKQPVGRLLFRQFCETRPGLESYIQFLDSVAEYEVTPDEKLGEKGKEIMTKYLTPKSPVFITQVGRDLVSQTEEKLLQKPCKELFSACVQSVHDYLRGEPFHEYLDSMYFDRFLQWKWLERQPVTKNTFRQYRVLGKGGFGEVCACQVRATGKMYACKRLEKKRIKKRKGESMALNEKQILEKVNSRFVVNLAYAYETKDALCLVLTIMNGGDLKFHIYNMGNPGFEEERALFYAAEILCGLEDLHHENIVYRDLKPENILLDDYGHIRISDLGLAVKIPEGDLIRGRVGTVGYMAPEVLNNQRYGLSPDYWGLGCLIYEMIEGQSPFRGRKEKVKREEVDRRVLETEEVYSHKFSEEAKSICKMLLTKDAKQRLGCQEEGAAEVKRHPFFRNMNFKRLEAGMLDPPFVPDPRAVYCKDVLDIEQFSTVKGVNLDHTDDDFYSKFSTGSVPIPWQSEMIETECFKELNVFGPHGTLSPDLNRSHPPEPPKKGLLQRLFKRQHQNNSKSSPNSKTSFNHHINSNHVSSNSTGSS
Rhodopsin kinase GRK1, sequence (P28327 whole entry, the tested form may be a part): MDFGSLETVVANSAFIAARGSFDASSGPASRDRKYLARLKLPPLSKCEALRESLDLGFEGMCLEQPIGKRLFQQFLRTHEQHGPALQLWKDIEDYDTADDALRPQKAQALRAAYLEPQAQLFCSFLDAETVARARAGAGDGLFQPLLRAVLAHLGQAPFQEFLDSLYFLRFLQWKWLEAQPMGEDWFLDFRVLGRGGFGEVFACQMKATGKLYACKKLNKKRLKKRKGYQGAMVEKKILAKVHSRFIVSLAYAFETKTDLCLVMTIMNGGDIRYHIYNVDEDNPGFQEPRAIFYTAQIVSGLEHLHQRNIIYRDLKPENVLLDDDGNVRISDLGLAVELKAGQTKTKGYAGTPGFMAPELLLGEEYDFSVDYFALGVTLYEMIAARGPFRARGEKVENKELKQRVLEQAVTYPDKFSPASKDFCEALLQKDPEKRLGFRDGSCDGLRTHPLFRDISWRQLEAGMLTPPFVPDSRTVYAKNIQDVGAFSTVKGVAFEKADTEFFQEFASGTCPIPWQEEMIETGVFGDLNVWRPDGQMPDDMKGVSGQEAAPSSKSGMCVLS

Structure (SMILES)	IC50 [2]	IC50 (Rhodopsin kinase GRK1)	IC50 [1]	also measured
O=C(NCc1ncc[nH]1)c1cc([C@@H]2CCNC[C@H]2COc2ccc3c(c2)OCO3)ccc1F	> 100 µM	> 100 µM	14.8 µM	
CC1=C(C(=O)Nc2ccc3[nH]ncc3c2)C(c2ccc(F)cc2)NC(=O)N1 (centres undefined) [GSK-180736A]		> 100 µM		t1/2 (Liver): 20.6 min; inhibition [3]: Active
O=C(NCCc1c(F)cccc1F)c1cc([C@@H]2CCNC[C@H]2COc2ccc3c(c2)OCO3)ccc1F	> 100 µM	> 100 µM	10.2 µM	
Cc1cc(CNC(=O)c2cc([C@@H]3CCNC[C@H]3COc3ccc4c(c3)OCO4)ccc2F)n[nH]1	> 100 µM	86.5 µM	4 µM	t1/2 (Liver): 10.3 min
O=C(Cc1cc([C@@H]2CCNC[C@H]2COc2ccc3c(c2)OCO3)ccc1F)NCCc1cn[nH]c1	> 100 µM	> 100 µM	> 100 µM	
CCCn1c(CNc2cccc(C(=O)NCc3c(F)cccc3F)c2)nnc1-c1ccncn1		9.1 µM	2.2 µM	
COc1ccccc1CNC(=O)Cc1cc([C@@H]2CCNC[C@H]2COc2ccc3c(c2)OCO3)ccc1F	25.8 µM	> 100 µM	> 100 µM	
COc1cccc(OC)c1CNC(=O)c1cc(C2NC(=O)NC(C)=C2C(=O)Nc2ccc3[nH]ncc3c2)ccc1F (centres undefined)	> 100 µM	> 100 µM	> 100 µM	t1/2 (Liver): 3.82 min
O=C(Cc1cc([C@@H]2CCNC[C@H]2COc2ccc3c(c2)OCO3)ccc1F)NCCc1ccccn1	> 100 µM	> 100 µM	> 100 µM	
CNC(=O)c1cc([C@@H]2CCNC[C@H]2COc2ccc3c(c2)OCO3)ccc1F	> 100 µM	> 100 µM	> 100 µM	
O=C(Cc1cc([C@@H]2CCNC[C@H]2COc2ccc3c(c2)OCO3)ccc1F)NCc1ccccn1	48.2 µM	60 µM	> 100 µM	
Cn1c(CNc2cccc(C(=O)NCc3ccccc3C(F)(F)F)c2)nnc1-c1ccncc1		52.1 µM	9.2 µM	concentration at 4 h [4]: 5 nM; concentration at 7 h [5]: 6 nM; AUC (Mus musculus): 1.9 µM·h
O=C(NCc1ccccn1)c1cc([C@@H]2CCNC[C@H]2COc2ccc3c(c2)OCO3)ccc1F	> 100 µM	> 100 µM	17.1 µM	t1/2 (Liver): 3.15 min; inhibition [6]: inactive; inhibition [3]: inactive
Fc1ccc([C@@H]2CCNC[C@H]2COc2ccc3c(c2)OCO3)cc1 [PAROXETINE]	> 100 µM	> 100 µM	> 100 µM	t1/2 (Liver): 24.3 min
O=C(NCc1ccccc1C(F)(F)F)c1cc([C@@H]2CCNC[C@H]2COc2ccc3c(c2)OCO3)ccc1F	> 100 µM	> 100 µM	75.7 µM	
Cc1cccc(C)c1CNC(=O)c1cc([C@@H]2CCNC[C@H]2COc2ccc3c(c2)OCO3)ccc1F	> 100 µM	24.5 µM	42.3 µM	t1/2 (Liver): 45.9 min
O=C(NCc1cccnc1)c1cc([C@@H]2CCNC[C@H]2COc2ccc3c(c2)OCO3)ccc1F	> 100 µM	> 100 µM	76.3 µM	
O=C(NCc1ccccc1)c1cc([C@@H]2CCNC[C@H]2COc2ccc3c(c2)OCO3)ccc1F	> 100 µM	> 100 µM	84.3 µM	
O=C(NCc1c(Cl)cccc1Cl)c1cc([C@@H]2CCNC[C@H]2COc2ccc3c(c2)OCO3)ccc1F	> 100 µM	25.8 µM	33.2 µM	t1/2 (Liver): 36.4 min
O=C(NCc1c(F)cccc1F)c1cc([C@@H]2CCNC[C@H]2COc2ccc3c(c2)OCO3)ccc1F	> 100 µM	> 100 µM	37.2 µM	
COc1cccc(OC)c1CNC(=O)c1cc([C@@H]2CCNC[C@H]2COc2ccc3c(c2)OCO3)ccc1F	> 100 µM	32 µM	38.4 µM	t1/2 (Liver): 24.9 min

The next lines start with results.

IC50 [2]	Structure (SMILES)	IC50 (Rhodopsin kinase GRK1)	IC50 [1]	also measured
> 100 µM	COc1ccccc1CNC(=O)c1cc([C@@H]2CCNC[C@H]2COc2ccc3c(c2)OCO3)ccc1F	> 100 µM	> 100 µM	
> 100 µM	O=C(NCCc1cc[nH]n1)c1cc([C@@H]2CCNC[C@H]2COc2ccc3c(c2)OCO3)ccc1F	> 100 µM	> 100 µM	
> 100 µM	O=C(NCCc1c[nH]cn1)c1cc([C@@H]2CCNC[C@H]2COc2ccc3c(c2)OCO3)ccc1F	> 100 µM	> 100 µM	
> 100 µM	O=C(NCc1cn[nH]c1)c1cc([C@@H]2CCNC[C@H]2COc2ccc3c(c2)OCO3)ccc1F	> 100 µM	> 100 µM	
> 100 µM	Cn1nccc1CNC(=O)c1cc([C@@H]2CCNC[C@H]2COc2ccc3c(c2)OCO3)ccc1F	> 100 µM	> 100 µM	
> 100 µM	Cn1ccc(CNC(=O)c2cc([C@@H]3CCNC[C@H]3COc3ccc4c(c3)OCO4)ccc2F)n1	> 100 µM	> 100 µM	
> 100 µM	O=C(NCCc1ccccn1)c1cc([C@@H]2CCNC[C@H]2COc2ccc3c(c2)OCO3)ccc1F	> 100 µM	> 100 µM	
> 100 µM	O=C(NCc1ccncc1)c1cc([C@@H]2CCNC[C@H]2COc2ccc3c(c2)OCO3)ccc1F	> 100 µM	> 100 µM	
> 100 µM	O=C(NCCc1cn[nH]c1)c1cc([C@@H]2CCNC[C@H]2COc2ccc3c(c2)OCO3)ccc1F	> 100 µM	> 100 µM	
> 100 µM	O=C(NCCc1ccccc1)c1cc([C@@H]2CCNC[C@H]2COc2ccc3c(c2)OCO3)ccc1F	> 100 µM	> 100 µM	
> 100 µM	O=C(NCc1ccn[nH]1)c1cc([C@@H]2CCNC[C@H]2COc2ccc3c(c2)OCO3)ccc1F			inhibition [7]: Active; concentration at 4 h [4]: 270 nM; concentration at 7 h [5]: 43 nM; MEC [8]: 0.1 µM
> 100 µM	O=C(NCCc1cccnc1)c1cc([C@@H]2CCNC[C@H]2COc2ccc3c(c2)OCO3)ccc1F	> 100 µM	> 100 µM	
> 100 µM	O=C(NCCc1ccncc1)c1cc([C@@H]2CCNC[C@H]2COc2ccc3c(c2)OCO3)ccc1F	> 100 µM	> 100 µM	
